Laboratory results published in ChEMBL document CHEMBL4715911, “Quest for a potent antimalarial drug lead: Synthesis and evaluation of 6,7-dimethoxyquinazoline-2,4-diamines” (Bioorg Med Chem, 2021).

Assays:
[1] = tested on: Plasmodium berghei; experiment: Antimalarial activity against Plasmodium berghei NK65 infected in ICR mouse assessed as animal mean survival days at 66.3 mg/kg, po qd for 4 days (reference value: 6.2 day); assay type: functional; conditions: time 4 day
[2] = tested on: Plasmodium berghei; experiment: Antimalarial activity against Plasmodium berghei NK65 infected in ICR mouse assessed as reduction in parasitemia at 66.3 mg/kg, po qd for 4 days by Diff-Quik staining based microscopic method (reference value: 0%); assay type: functional; conditions: 96 h, time 4 day
[3] = tested on: L6; experiment: Cytotoxicity against rat L6 cells assessed as reduction in cell viability incubated for 70 hrs by resazurin dye based fluorescence assay; conditions: L6, 70 h
Summary of the method: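 L6 rat skeletal myoblasts seeded at 4000 cells/well in RPMI 1640 with 1% L-glutamine and 10% FBS. Eleven 3-fold drug dilutions (100 to 0.002 µg/mL) added 24 h after seeding, then 70 h incubation. Resazurin added for 2 h. Fluorescence read at ex 536/em 588 nm. IC50 from 4-parameter logistic fit, average of two independent determinations.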

[4] = Selectivity index, ratio of IC50 for cytotoxicity against rat L6 cells to IC50 for antimalarial activity against Plasmodium falciparum NF54; assay type: toxicity, cell-based; conditions: read-out: Ratio IC50
Summary of the method: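 SI calculated as L6 cytotoxicity IC50 divided by P. falciparum NF54 IC50, both measured in parallel in vitro assays.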

[5] = tested on: Plasmodium falciparum; experiment: Antimalarial activity against Plasmodium falciparum NF54 assessed as inhibition of parasite growth incubated for 48 hrs by [3H]hypoxanthine incorporation assay based liquid scintillation counting method; assay type: functional, organism-based
Summary of the method: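 ³H-hypoxanthine incorporation against erythrocytic P. falciparum NF54 (drug-sensitive). Culture in hypoxanthine-free RPMI 1640 with HEPES, NaHCO3, neomycin and Albumax, on human A+ red cells at 2.5% hematocrit, 0.3% parasitemia. Eleven 3-fold dilutions spanning 100 to 0.002 µg/mL. 37 °C in 4% CO2/3% O2/93% N2. Label (0.5 µCi) added after 48 h, then a further 24 h. Scintillation counting. IC50 from 4-parameter logistic fit, average of two independent determinations.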

[6] = tested on: Plasmodium berghei; experiment: Antimalarial activity against Plasmodium berghei NK65 infected in ICR mouse assessed as animal mean survival days at 50 mg/kg, po qd for 4 days (reference value: 6.2 +/- 0.5 day); assay type: functional; conditions: time 4 day
[7] = tested on: Plasmodium berghei; experiment: Antimalarial activity against Plasmodium berghei NK65 infected in ICR mouse assessed as parasitemia at 50 mg/kg, po qd for 4 days by Diff-Quik staining based microscopic method (reference value: 28.4 +/- 10.2%); assay type: functional; conditions: time 4 day
[8] = tested on: Plasmodium berghei; experiment: Antimalarial activity against Plasmodium berghei NK65 infected in ICR mouse assessed as reduction in parasitemia at 50 mg/kg, po qd for 4 days by Diff-Quik staining based microscopic method (reference value: 0%); assay type: functional; conditions: 96 h, time 4 day
[9] = tested on: Plasmodium berghei; experiment: Antimalarial activity against Plasmodium berghei NK65 infected in ICR mouse assessed as animal mean survival days at 58.4 mg/kg, po qd for 4 days (reference value: 6.2 day); assay type: functional; conditions: time 4 day
[10] = tested on: Plasmodium berghei; experiment: Antimalarial activity against Plasmodium berghei NK65 infected in ICR mouse assessed as reduction in parasitemia at 58.4 mg/kg, po qd for 4 days by Diff-Quik staining based microscopic method (reference value: 0%); assay type: functional; conditions: 96 h, time 4 day
[11] = tested on: Plasmodium berghei; experiment: Antimalarial activity against Plasmodium berghei NK65 infected in ICR mouse assessed as animal mean survival days at 58.2 mg/kg, po qd for 4 days (reference value: 6.2 +/-0.5 day); assay type: functional; conditions: time 4 day
[12] = tested on: Plasmodium berghei; experiment: Antimalarial activity against Plasmodium berghei NK65 infected in ICR mouse assessed as reduction in parasitemia at 58.2 mg/kg, po qd for 4 days by Diff-Quik staining based microscopic method (reference value: 0%); assay type: functional; conditions: 96 h, time 4 day
[13] = tested on: Plasmodium berghei; experiment: Antimalarial activity against Plasmodium berghei NK65 infected in ICR mouse assessed as animal mean survival days at 57 mg/kg, po qd for 4 days (reference value: 6.2 day); assay type: functional; conditions: time 4 day
[14] = tested on: Plasmodium berghei; experiment: Antimalarial activity against Plasmodium berghei NK65 infected in ICR mouse assessed as reduction in parasitemia at 57 mg/kg, po qd for 4 days by Diff-Quik staining based microscopic method (reference value: 0%); assay type: functional; conditions: 96 h, time 4 day
[15] = tested on: Plasmodium berghei; experiment: Antimalarial activity against Plasmodium berghei NK65 infected in ICR mouse assessed as reduction in parasitemia at 59 mg/kg, po qd for 4 days by Diff-Quik staining based microscopic method (reference value: 0%); assay type: functional; conditions: 96 h, time 4 day
[16] = tested on: Plasmodium berghei; experiment: Antimalarial activity against Plasmodium berghei NK65 infected in ICR mouse assessed as animal mean survival days at 59 mg/kg, po qd for 4 days (reference value: 6.2 day); assay type: functional; conditions: time 4 day
[17] = tested on: Plasmodium berghei; experiment: Antimalarial activity against Plasmodium berghei NK65 infected in ICR mouse assessed as animal mean survival days at 63.7 mg/kg, po qd for 4 days (reference value: 6.2 day); assay type: functional; conditions: time 4 day
[18] = tested on: Plasmodium berghei; experiment: Antimalarial activity against Plasmodium berghei NK65 infected in ICR mouse assessed as reduction in parasitemia at 63.7 mg/kg, po qd for 4 days by Diff-Quik staining based microscopic method (reference value: 0%); assay type: functional; conditions: 96 h, time 4 day
[19] = tested on: Plasmodium berghei; experiment: Antimalarial activity against Plasmodium berghei NK65 infected in po dosed ICR mouse assessed as increase in mean survival days for administered for 4 days; assay type: functional, organism-based; conditions: dose 50-100 mg/kg, time 4.0 day
Summary of the method: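 Female ICR mice (25–27 g) infected via tail vein with 2×10^7 P. berghei NK65 parasitized RBC. Oral dosing in 0.5% methyl cellulose at 4 h post-infection, then days 1–3. Survival days recorded and mean survival days compared with vehicle controls. Student's t-test and Kaplan-Meier analysis applied. Mice without parasitemia at day 30 counted as cured.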

Compound | IC50 [3] [µM] | selectivity ratio [4] | IC50 [5] [µM] | further results
COc1cc2nc(Nc3ccncc3)nc(NCc3ccncc3)c2cc1OC.Cl.Cl |  |  |  | MSD [1]: 7.7 days; inhibition in vivo at 66.3 mg/kg [2]: 29.4%
CCCCNc1nc(NCc2ccncc2)nc2cc(OC)c(OC)cc12 | 11 | 1360 | 0.00816 | 
CCNc1nc(NCCc2ccccc2)nc2cc(OC)c(OC)cc12 | 1.68 | 99 | 0.017 | 
COc1cc2nc(N3CCCC3)nc(Nc3ccccc3C)c2cc1OC | 8.46 | 257 | 0.0329 | MSD [6]: 6.8 days; Activity [7]: 23.4%; inhibition in vivo at 50 mg/kg [8]: 26.8%
CCCCCCCCNc1nc(N2CCCC2)nc2cc(OC)c(OC)cc12 | 1.48 | 1060 | 0.0014 | 
CCCCNc1nc(Nc2cccnc2)nc2cc(OC)c(OC)cc12 | 150 | 5900 | 0.0254 | 
CCCCNc1nc(NCC)c2cc(OC)c(OC)cc2n1 | 5.29 | 230 | 0.023 | 
COc1cc2nc(N3CCCC3)nc(NC(C)CCc3ccccc3)c2cc1OC (stereo not drawn) | 4.48 | 613 | 0.0073 | 
CCCCNc1nc(NCCCOCC)nc2cc(OC)c(OC)cc12 | 4.46 | 161 | 0.0276 | 
CCNc1nc(Nc2cccnc2)nc2cc(OC)c(OC)cc12 | 112 | 18200 | 0.00614 | 
CCNc1nc(Nc2ccncc2)nc2cc(OC)c(OC)cc12.Cl |  |  |  | MSD [9]: 7 days; inhibition in vivo at 58.4 mg/kg [10]: 1%
COc1cc2nc(Nc3cccnc3)nc(Nc3ccccc3C)c2cc1OC | 170 | 8250 | 0.0206 | 
CCCCNc1nc(N2CCCC2)nc2cc(OC)c(OC)cc12 | 61.8 |  | 0.0018 | MSD [6]: 6.6 days; Activity [7]: 10.8%; inhibition in vivo at 50 mg/kg [8]: 60%
COc1cc2nc(Nc3ccncc3)nc(Nc3ccccc3C)c2cc1OC | 213 | 4350 | 0.049 | 
COc1cc2nc(Nc3ccncc3)nc(NC(C)C)c2cc1OC.Cl.Cl |  |  |  | MSD [11]: 8.3 days; inhibition in vivo at 58.2 mg/kg [12]: 39.5%
CCC(CC)Nc1nc(Nc2cccnc2)nc2cc(OC)c(OC)cc12 | 155 | 8190 | 0.019 | 
CCCCNc1nc(NC(C)C)c2cc(OC)c(OC)cc2n1 | 5.31 | 1690 | 0.00314 | 
COc1cc2nc(N3CCC(C(N)=O)CC3)nc(NCc3ccccc3)c2cc1OC | 4.98 | 27.7 | 0.18 | 
CCCCCCCCNc1nc(N2CCCC2)nc2cc(OC)c(OC)cc12.Cl |  |  |  | MSD [13]: 6.7 days; inhibition in vivo at 57 mg/kg [14]: 48.8%
COc1cc2nc(N3CCCC3)nc(NCc3cccnc3)c2cc1OC.Cl |  |  |  | inhibition in vivo at 59 mg/kg [15]: 80.3%; MSD [16]: 8 days
COc1cc2nc(Nc3ccncc3)nc(NC(C)c3ccccc3)c2cc1OC (stereo not drawn) | 62.7 | 156000 | 0.0004 | 
COc1cc2nc(Nc3ccncc3)nc(NC(C)c3ccccc3)c2cc1OC.Cl.Cl (stereo not drawn) |  |  |  | MSD [17]: 8.3 days; inhibition in vivo at 63.7 mg/kg [18]: 6.6%
COc1cc2nc(Nc3ccncc3)nc(NCc3cccnc3)c2cc1OC | 138 | 10700 | 0.0128 | 
COc1cc2nc(N3CCCC3)nc(N3CCCC3)c2cc1OC | 3.96 | 3.8 | 1.04 | 
CCCCCCCCNc1nc(Nc2ccncc2)nc2cc(OC)c(OC)cc12 | 1.76 | 241 | 0.0073 | 

Compound | IC50 [3] [µM] | selectivity ratio [4] | IC50 [5] [µM] | further results
COc1cc2nc(N3CCCC3)nc(NC(C)C)c2cc1OC | 12.5 | 3430 |  | 
CCCCCCCCNc1nc(Nc2ccncc2)nc2cc(OC)c(OC)cc12.Cl |  |  |  | MSD [9]: 7.3 days; inhibition in vivo at 58.4 mg/kg [10]: 54.8%
CCCCNc1nc(NCCCC)c2ccccc2n1 | 3.01 | 25.6 | 0.121 | 
CCC(C)Nc1nc(Nc2ccncc2)nc2cc(OC)c(OC)cc12 (stereo not drawn) | 47.7 | 16800 | 0.00283 | 
COc1cc2nc(Nc3ccncc3)nc(NCc3ccncc3)c2cc1OC | 138 | 4470 | 0.0309 | 
CCCCNc1nc(Nc2ccncc2)nc2cc(OC)c(OC)cc12 | 105 |  | 0.00567 | 
CCCCNc1nc(NCc2ccccn2)nc2cc(OC)c(OC)cc12 | 10.6 | 1000 | 0.0109 | 
COc1cc2nc(Nc3ccncc3)nc(NC(C)C)c2cc1OC | 81.4 | 28000 | 0.0029 | 
CCNc1nc(Cl)nc2cc(OC)c(OC)cc12 | 52.6 | 3.33 | 15.8 | 
COc1cc2nc(Nc3ccncc3)nc(Nc3ccccc3C(F)(F)F)c2cc1OC | 138 | 6100 | 0.0226 | 
COc1cc2nc(Nc3ccncc3)nc(NCc3cccnc3)c2cc1OC.Cl.Cl |  |  |  | MSD [1]: 8.7 days; inhibition in vivo at 66.3 mg/kg [2]: 27.1%
CCCCNc1ncnc2cc(OC)c(OC)cc12 | 73.6 | 15.6 | 4.71 | 
COc1cc2nc(Nc3cccnc3)nc(NC(C)C)c2cc1OC | 249 | 16900 | 0.0147 | 
CCCCNc1nc(NCc2cccnc2)nc2cc(OC)c(OC)cc12 | 11.1 | 5120 | 0.00217 | 
COc1cc2nc(N3CCCC3)nc(N)c2cc1OC | 28.2 | 17 | 1.66 | 
COc1cc2nc(N3CCCC3)nc(NC(C)c3ccccc3)c2cc1OC (stereo not drawn) [listing 1 of 2 here] |  |  |  | Activity [19]: Dose dependent effect
CCNc1nc(NCc2ccccc2)nc2cc(OC)c(OC)cc12 | 5.44 | 367 | 0.0148 | 
COc1cc2nc(N3CCCC3)nc(NC(C)c3ccccc3)c2cc1OC (stereo not drawn) [listing 2 of 2 here] | 4.81 | 481 | 0.01 | MSD [6]: 19.8 days; Activity [7]: 2.5%; inhibition in vivo at 50 mg/kg [8]: 90.4%
COc1cc2nc(N3CCCC3)nc(NCc3ccccc3)c2cc1OC | 9.49 | 1900 | 0.00549 | 
CCNc1nc(Nc2ccncc2)nc2cc(OC)c(OC)cc12 | 55.1 | 17900 | 0.00307 | 
CCCCNc1nc(NCCCC)c2cc(OC)c(OC)cc2n1 | 3.67 | 1750 | 0.0021 | 
CCC(CC)Nc1nc(Nc2ccncc2)nc2cc(OC)c(OC)cc12 | 110 | 2130 | 0.0518 | 
COc1cc2nc(N3CCCC3)nc(NCc3cccnc3)c2cc1OC | 27.3 | 2000 | 0.0136 | 
CCNc1nc(OC)nc2cc(OC)c(OC)cc12 | 67.3 | 1.9 | 34.8 | 
